Values after ≈ are worked out from the molar mass of the structure shown.

The assay deals with Mycobacterium tuberculosis. The assay can be described thus: Antituberculosis activity against Mycobacterium tuberculosis H37Rv by microbroth dilution method. In kind it is functional. A digest of the protocol: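 M. tuberculosis H37Rv grown in Middlebrook 7H9 with 10% ADC to OD600 0.4–0.6, then diluted in 7H9 to OD600 0.01. This inoculum was added to 2-fold serial dilutions of compound and incubated 37 °C for 7 days. MIC90 was read visually as the concentration inhibiting 90% of growth.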

As to `CC[C@@H](CO)NCCN[C@H](CO)c1ccccc1.Cl.Cl`, the MIC90 came to 50 µg/mL.
`C=CC[C@@](C)(CO)NCCN[C@@H](CC)CO.Cl.Cl`: the MIC90 turned out to be 6.25 µg/mL.
In turn, `CC[C@@H](CO)NCCN[C@@](C)(CC)CO` yielded an MIC90 of 3.12 µg/mL (≈ 14.3 µM).
In the case of `CC[C@@H](CO)NCCNC(C)(C)CO.Cl.Cl`, the MIC90 was 1.6 µg/mL.
As for `CC[C@@H](CO)NCCNC1(CO)CCCC1.Cl.Cl`, the MIC90 was 1.6 µg/mL.
The compound `Br.Br.CC[C@@H](CO)NCCN[C@@H](CC)CO` [ETHAMBUTOL HYDROBROMIDE] yielded an MIC90 of 0.8 µg/mL.
`CC(C)(CO)NCCNC(C)(C)CO.Cl.Cl` displayed an MIC90 of 6.25 µg/mL.
`CC[C@@H](CO)NCCNC(CO)CO.Cl.Cl` registered an MIC90 of 3.12 µg/mL.
`C=CC[C@@H](CO)NCCN[C@@H](CC)CO.Cl.Cl` yielded an MIC90 of 25 µg/mL.
Under `Cl.Cl.OCC1(NCCNC2(CO)CCCC2)CCCC1` stands 3.12 µg/mL.

By MIC90 is commonly meant an inhibitory concentration at the 90% level, which refers to growth in some studies and to a panel of isolates in others.

(Values after ChEMBL document CHEMBL1141491, “Design, synthesis, and evaluation of novel ethambutol analogues” (2008).)
